Data taken from ChEMBL document CHEMBL4765495, “Semisynthesis and Biological Evaluation of Platencin Thioether Derivatives: Dual FabF and FabH Inhibitors against MRSA” (ACS Med Chem Lett, 2021).
Converted amounts (≈) assume the structure as drawn. The source made the active and inactive calls. No cut-off for these calls is given here.

Key:
[1] = system: Enterococcus faecalis; assay: Antibacterial activity against Enterococcus faecalis ATCC 29212 assessed as inhibition of bacterial growth measured after 16 hrs by agar plate dilution method; assay type: functional
[2] = system: Staphylococcus aureus; assay: Antibacterial activity against Staphylococcus aureus ATCC 29213 assessed as inhibition of bacterial growth measured after 16 hrs by agar plate dilution method; assay type: functional
Method in brief: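 MIC determined by plate dilution against the reference strain; values from at least two independent experiments.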

[3] = system: Staphylococcus aureus; assay: Antibacterial activity against methicillin sensitive Staphylococcus aureus assessed as inhibition of bacterial growth measured after 16 hrs by agar plate dilution method; assay type: functional
Method in brief: (§1)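 Clinical MSSA and MRSA strains isolated from local hospitals; MIC determined by plate dilution; data from at least two independent experiments.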

[4] = system: Staphylococcus aureus; assay: Antibacterial activity against methicillin resistant Staphylococcus aureus assessed as inhibition of bacterial growth measured after 16 hrs by agar plate dilution method; assay type: functional; method in brief: as §1
[5] = system: Staphylococcus aureus; assay: Inhibition of Staphylococcus aureus FabH A81V/A111T mutant assessed as bacterial growth inhibition measured after 18 hrs by resazurin dye based broth dilution assay
Method in brief: (§2)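 S. aureus strains carrying point mutations in the FabH active site; MIC determined by broth dilution; data from at least two independent experiments.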

[6] = system: Staphylococcus aureus; assay: Inhibition of Staphylococcus aureus FabH A81V mutant assessed as bacterial growth inhibition measured after 18 hrs by resazurin dye based broth dilution assay; method in brief: as §2
[7] = system: Staphylococcus aureus; assay: Antibacterial activity against methicillin resistant Staphylococcus aureus assessed as inhibition of bacterial growth measured after 18 hrs in presence of 10% human serum by resazurin dye based broth dilution assay; assay type: functional
[8] = system: Escherichia coli; assay: Antibacterial activity against Escherichia coli harboring delta tolC mutant assessed as inhibition of bacterial growth measured after 16 hrs by agar plate dilution method; assay type: functional
[9] = target: T1, 3-oxoacyl-[acyl-carrier-protein] synthase 2 (Staphylococcus aureus) (UniProt Q5TKS0); assay: Binding affinity to His6-tagged Staphylococcus aureus FabF expressed in Escherichia coli BL21 (DE3) assessed as decrease in melting temperature at 10 uM by SYPRO orange based differential scanning fluorimetry
T1 sequence (whole entry): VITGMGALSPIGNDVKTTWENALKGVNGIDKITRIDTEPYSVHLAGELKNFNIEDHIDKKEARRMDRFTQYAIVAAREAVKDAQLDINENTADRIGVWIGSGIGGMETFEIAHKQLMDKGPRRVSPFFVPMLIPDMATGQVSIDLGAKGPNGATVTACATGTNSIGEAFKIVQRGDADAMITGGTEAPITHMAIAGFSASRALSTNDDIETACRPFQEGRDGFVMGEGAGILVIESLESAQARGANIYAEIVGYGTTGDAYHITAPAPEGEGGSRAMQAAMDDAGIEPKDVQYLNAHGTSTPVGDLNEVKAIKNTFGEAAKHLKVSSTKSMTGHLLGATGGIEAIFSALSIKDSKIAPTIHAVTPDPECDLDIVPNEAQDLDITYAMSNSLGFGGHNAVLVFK
Method in brief: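 S. aureus FabF melting curves were measured by DSF in 20 mM HEPES, 180 mM NaCl, pH 7.5, a buffer selected by screening seven buffers. ΔTm was derived from the melting-temperature shift caused by ligand; n = 4.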

[10] = system: Escherichia coli; assay: Binding affinity to His6-tagged Escherichia coli FabH expressed in Escherichia coli BL21 (DE3) assessed as decrease in melting temperature at 10 uM by SYPRO orange based differential scanning fluorimetry
Method in brief: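 Purified E. coli FabH melting curves were recorded with and without ligand by thermal-shift fluorometry in 1.0 M Tris-HCl, pH 6.8, a buffer chosen from seven screened. ΔTm was taken from the Tm shift; n = 4.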

[11] = system: Staphylococcus aureus; assay: Antibacterial activity against methicillin resistant Staphylococcus aureus infected in C57BL/6J mouse model of peritonitis assessed as mouse survival when infected with 2.5x10^7 CFU bacteria at 10 mg/kg, ip administered at 1 and 5 hrs post infection; assay type: functional, organism-based
Method in brief: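 Female C57BL/6J mice given a higher intraperitoneal MRSA inoculum of 2.5 × 10^7 CFU; intraperitoneal treatment at 1 and 5 h post-infection; survival recorded.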

[12] = Binding affinity to His6-tagged Escherichia coli FabF C163Q mutant expressed in Escherichia coli BL21 (DE3) assessed as binding constant measured after 200 sec by isothermal titration calorimetry
Method in brief: (§3)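 Ligands were dissolved in PBS (10 mM, pH 7.4) and titrated into E. coli FabF(C163Q) in the same buffer. Protein was at 12 or 14 μM and ligand at 250 μM. Thermodynamic parameters (ΔH, ΔS, ΔG, Kd, n) were calculated from the heat of binding. Runs were done at least three times; one representative run was used.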

[13] = system: Escherichia coli; assay: Binding affinity to His6-tagged Escherichia coli FabF C163Q mutant expressed in Escherichia coli BL21 (DE3) assessed as stoichiometry ratio measured after 200 sec by isothermal titration calorimetry; method in brief: as §3
[14] = system: Escherichia coli; assay: Binding affinity to His6-tagged Escherichia coli FabF C163Q mutant expressed in Escherichia coli BL21 (DE3) assessed as change in enthalpy measured after 200 sec by isothermal titration calorimetry; method in brief: as §3
[15] = system: Escherichia coli; assay: Binding affinity to His6-tagged Escherichia coli FabF C163Q mutant expressed in Escherichia coli BL21 (DE3) assessed as change in entropy measured after 200 sec by isothermal titration calorimetry; method in brief: as §3
[16] = system: Escherichia coli; assay: Binding affinity to His6-tagged Escherichia coli FabF C163Q mutant expressed in Escherichia coli BL21 (DE3) assessed Gibbs free energy change measured after 200 sec by isothermal titration calorimetry; method in brief: as §3

Row | Structure (SMILES) | MIC [1] [µg/mL] | MIC [2] [µg/mL] | MIC [3] [µg/mL] | MIC [4] [µg/mL] | MIC [5] [µg/mL] | MIC [6] [µg/mL] | MIC [7] [µg/mL] | MIC [8] [µg/mL] | Activity [9] | Activity [10] | Activity [11] | Kd [12] [nM] | Ratio [13] | deltaH [14] [kJ/mol] | -TdeltaS [15] [kJ/mol] | deltaG [16] [kJ/mol]
1 | C=C1C[C@]23C=C(Sc4ccc(Br)cc4)C(=O)[C@@](C)(CCC(=O)Nc4c(O)ccc(C(=O)O)c4O)[C@@H]2CC1CC3 (single isomer, unassigned) | 2 (≈ 3.27 µM) | 4 (≈ 6.53 µM) | 1 (≈ 1.63 µM) | 1 (≈ 1.63 µM) | 4 (≈ 6.53 µM) | 8 (≈ 13.1 µM) | 16 | > 32 | Active | Active | – | – | – | – | – | –
2 | C=C1C[C@]23C=C(Sc4ccc(C)cc4)C(=O)[C@@](C)(CCC(=O)Nc4c(O)ccc(C(=O)O)c4O)[C@@H]2CC1CC3 (single isomer, unassigned) | 2 (≈ 3.65 µM) | 4 (≈ 7.3 µM) | 2 (≈ 3.65 µM) | 1 (≈ 1.83 µM) | 16 (≈ 29.2 µM) | 16 (≈ 29.2 µM) | > 32 | > 32 | Active | Active | – | – | – | – | – | –
3 | C=C1C[C@]23C=C(Sc4ccccc4C)C(=O)[C@@](C)(CCC(=O)Nc4c(O)ccc(C(=O)O)c4O)[C@@H]2CC1CC3 (single isomer, unassigned) | 2 (≈ 3.65 µM) | 1 (≈ 1.83 µM) | 1 (≈ 1.83 µM) | 1 (≈ 1.83 µM) | 4 (≈ 7.3 µM) | 4 (≈ 7.3 µM) | 32 | > 32 | Active | Active | – | – | – | – | – | –
4 | C=C1C[C@]23C=C(Sc4cccs4)C(=O)[C@@](C)(CCC(=O)Nc4c(O)ccc(C(=O)O)c4O)[C@@H]2CC1CC3 (single isomer, unassigned) | – | 2 (≈ 3.71 µM) | 2 (≈ 3.71 µM) | 2 (≈ 3.71 µM) | – | – | – | – | Active | Active | – | – | – | – | – | –
5 | C=C1C[C@]23C=C(SCc4ccccc4)C(=O)[C@@](C)(CCC(=O)Nc4c(O)ccc(C(=O)O)c4O)[C@@H]2CC1CC3 (single isomer, unassigned) | 2 (≈ 3.65 µM) | 2 (≈ 3.65 µM) | 1 (≈ 1.83 µM) | 1 (≈ 1.83 µM) | 4 (≈ 7.3 µM) | 8 (≈ 14.6 µM) | 16 | > 32 | Active | Active | inactive | – | – | – | – | –
6 | C=C1C[C@]23C=C(Sc4ncccn4)C(=O)[C@@](C)(CCC(=O)Nc4c(O)ccc(C(=O)O)c4O)[C@@H]2CC1CC3 (single isomer, unassigned) | – | 16 (≈ 29.9 µM) | 8 (≈ 14.9 µM) | 8 (≈ 14.9 µM) | – | – | – | – | Active | Active | – | – | – | – | – | –
7 | C=C1C[C@]23C=C(SCCO)C(=O)[C@@](C)(CCC(=O)Nc4c(O)ccc(C(=O)O)c4O)[C@@H]2CC1CC3 (single isomer, unassigned) | 2 (≈ 3.99 µM) | 8 (≈ 15.9 µM) | 32 (≈ 63.8 µM) | > 32 | > 32 | > 32 | > 32 | > 32 | – | – | – | 223 | 1.17 | -4.54 | -32.3 | -36.8
8 | C=C1C[C@@]23CCC1C[C@H]2[C@](C)(CCC(=O)Nc1c(O)ccc(C(=O)O)c1O)C(=O)[C@@H]1O[C@@H]13 (single isomer, unassigned) | 2 (≈ 4.53 µM) | 8 (≈ 18.1 µM) | 4 (≈ 9.06 µM) | 4 (≈ 9.06 µM) | > 32 | > 32 | 16 | 4 (≈ 9.06 µM) | Active | Active | – | 102 | 1.17 | -6.95 | -31.8 | -38.7
9 | CC(=O)NC[C@H]1CN(c2ccc(N3CCOCC3)c(F)c2)C(=O)O1 [LINEZOLID] | 0.5 (≈ 1.48 µM) | 0.5 (≈ 1.48 µM) | 0.5 (≈ 1.48 µM) | 0.5 (≈ 1.48 µM) | – | – | – | – | – | – | – | – | – | – | – | –
